Measurements pooled from the literature.
Compare with care: the assays were run in different laboratories. pKi: −log10 of the molar value.
Adora1: Adenosine receptor A1 (Adora1, Rattus norvegicus, UniProt P25099)
HRH1: Histamine H1 receptor (HRH1, Homo sapiens, UniProt P35367)

SMILES	target	assay	setting	pKi
C=CN1CCCn2c1nc1c2c(=O)n(C)c(=O)n1C	Adora1	ligand displacement, radioligand	cell membranes	< 4.60
CCCCN1CCC(COC(=O)c2ccc(N)c(OCF)c2)CC1	Muscarinic acetylcholine receptor M4 (CHRM4, Homo sapiens, UniProt P08173)	cell-free assay, radioligand	–	< 5.00
O=C1CCCc2ccc(OCc3ccc(OCCCN4CCCCC4)cc3)cc21	HRH1	ligand displacement, radioligand	cell membranes	5.43
CCCCCCN1CCCn2c1nc1c2c(=O)n(C)c(=O)n1C	Adora1	ligand displacement, radioligand	cell membranes	5.54
Nc1nc2ncc(CNc3ccc(C(=O)N[C@@H](CCC(=O)O)C(=O)O)cc3)nc2c(=O)[nH]1	Proton-coupled folate transporter (Homo sapiens, UniProt Q96NT5)	transporter uptake, inhibitor, radiometric	pH 5.5	6.23
CN1CCC(C2c3ccccc3C=Cc3ccccc32)CC1	HRH1	cell-free assay, radioligand	–	9.30
CN(C)c1ccc(/C=C2\CCc3cc(OCc4ccc(OCCCN5CCCCC5)cc4)ccc3C2=O)cc1	HRH1	ligand displacement, radioligand	cell membranes	5.75
NC(=O)CCNC(=S)NCCCC[C@H](NS(=O)(=O)c1cccc(F)c1)C(=O)N[C@@H](Cc1c[nH]c2ccccc12)C(=O)NC1CCC1	NAD-dependent protein deacylase sirtuin-5, mitochondrial (SIRT5, Homo sapiens, UniProt Q9NXA8)	enzyme activity, inhibitor	–	5.48
O=C(O)c1cc(O)c2c(c1)C(=O)c1cc(O)cc(O)c1C2=O	Amine oxidase [flavin-containing] B (MAOB, Homo sapiens, UniProt P27338)	enzyme activity, inhibitor	–	4.54
CC[C@H](NC(=O)[C@H](CS(=O)(=O)CC1CC1)N[C@@H](c1ccc(F)cc1)C(F)(F)F)C(=O)C(=O)NC1CC1	Cathepsin L2 (CTSV, Homo sapiens, UniProt O60911)	enzyme activity, inhibitor, fluorescence	with preincubation	9.60
C#CCN1CCCn2c1nc1c2c(=O)n(C)c(=O)n1C	Adora1	ligand displacement, radioligand	cell membranes	≤ 4.60
CCn1c(-c2nc3cc(C(=O)N4CCC[C@@H](N)C4)cc(OC)c3n2C)cc2cccnc21	Protein-arginine deiminase type-4 (PADI4, Homo sapiens, UniProt Q9UM07)	enzyme activity, inhibitor	–	4.80
